Assay outcomes deposited in PubChem BioAssay by several laboratories.
Most compounds without a hit are left out; they make up all but 3.9% or so of the library.
AHR act: human AHR activation; P35869; AHR-responsive luciferase reporter cells, luminescence; activation, % at 5 µM; 320,000 tested, 2.5% active; AID 2796; in the data active = activation above about 47%;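 note: 0% = vehicle wells and 100% = reference agonist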
HIF act: HIF pathway transcriptional activation. U2OS HRE-luciferase reporter, luminescence; normalized: DMSO 0%, desferrioxamine 100%. 300,000 tested, 0.32% active. AID 1910. activation, % at 7.5 µM (by protocol);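 active = mean activation of at least 10% of the iron chelator positive control signal, with at least half of replicates also reaching 10%; inconclusive = mean and replicate majority disagree about reaching 10%; inactive = mean and most replicates under 10%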
SR-BI DiI-HDL act: enhances SR-BI lipid uptake from DiI-HDL; 320,000 tested, 0.096% active; AID 504775; activation, % at 12.5 µM; CHO ldlA[mSR-BI] cells, DiI-HDL uptake fluorescence, 3 h; 100 = double the neutral-control signal;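 active = mean replicate activation of at least 60% and every replicate at or above 60%; inconclusive = mean or all-replicate condition met, but not both; inactive = mean below 60% and not all replicates reaching 60%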;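 note: 0% = median plate neutral-control signal and 100% = twice that signal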
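Material: SR-BI-overexpressing, LDLR-lacking CHO cells | Dosing: Single compound concentration, delivered by pin transfer | Probe or stimulus: Labelled HDL, 10 µg/mL | Signal: Bottom-read cell fluorescence after medium removal, ex 550/em 595 nm | Schedule: 3 h, 37 °C | Evaluation: HDL uptake via cellular fluorescence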
ABCB6 inh 2: human ABCB6 transporter inhibition; Q9NP58; K562-ABCB6 porphyrin accumulation, flow cytometry, 1 h; stronger effect = lower value; fluorescence ratio to DMSO, % at 10 µM; 360,000 tested, 0.19% active; AID 602162;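 active = fluorescence ratio to DMSO below 75%, the collection mean minus 3 SD; inconclusive = too few cells collected in the well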;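 note: signal is porphyrin accumulated inside mitochondria; 100% equals median channel fluorescence of DMSO control wells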
SR-BI DiI inh: blocks mouse SR-BI lipid uptake from DiI-HDL; ldlA[mSR-BI] CHO cells, DiI-HDL uptake fluorescence, 3 h; inhibition, % at 12.5 µM; 320,000 tested, 0.96% active;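 active = mean replicate inhibition of at least 70% and a set share of replicates each scoring 70 or more; inconclusive = meets just one of the two criteria; inactive = fails both criteria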;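 note: 0% = median of neutral control wells and 100% = median of positive control wells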
Target sequence (Q61009 whole entry, looked up): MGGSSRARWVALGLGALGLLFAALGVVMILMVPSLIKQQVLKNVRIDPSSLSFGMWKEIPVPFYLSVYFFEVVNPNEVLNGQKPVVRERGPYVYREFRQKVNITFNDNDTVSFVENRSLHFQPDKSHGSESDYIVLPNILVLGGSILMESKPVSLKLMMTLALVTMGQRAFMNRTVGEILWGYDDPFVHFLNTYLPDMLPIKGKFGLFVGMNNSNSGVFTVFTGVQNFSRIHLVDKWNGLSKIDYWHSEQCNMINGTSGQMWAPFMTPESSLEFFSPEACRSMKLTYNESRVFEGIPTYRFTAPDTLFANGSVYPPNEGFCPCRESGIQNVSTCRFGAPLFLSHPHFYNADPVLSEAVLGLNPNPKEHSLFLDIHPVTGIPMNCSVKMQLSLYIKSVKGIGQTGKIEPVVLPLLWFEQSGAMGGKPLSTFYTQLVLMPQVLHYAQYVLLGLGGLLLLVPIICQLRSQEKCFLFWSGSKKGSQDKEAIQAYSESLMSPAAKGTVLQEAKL
GAA850 FXN act: activators of GAA850 frataxin (FXN) promoter; activation, % at 6 µM; HEK293 lucGAA850 FXN promoter luciferase reporter, 24 h; percent of 10 µM SAHA response; 360,000 tested, 0.56% active;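 active = activation above the average of all compounds screened plus 3 SD, cutoff fixed separately per campaign, cut at about 7.5% in these data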;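 note: 0% = DMSO wells and 100% = 10 µM SAHA wells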
AHR act cf: human AHR activation, confirmation | human cells, AHR-responsive luciferase reporter, luminescence | 2,300 tested, 87% active | shares compounds with AHR act | activation, % at 9 µM | AID 2845; in the data active = activation above about 49%;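 note: HepG2 hepatoma cells carrying a DRE-driven firefly luciferase reporter; 0% = vehicle wells and 100% = reference agonist wells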
PXR act counter: counter-screen for AHR activators: human PXR activators; shares compounds with AHR act; cell-based PXR reporter, luciferase luminescence; activation, % at 11.6 µM; 2,300 tested, 88% active; AID 434939; in the data active = activation above about 11%;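 note: human hepatoma DPX-2 cells expressing full-length human PXR; 0% = DMSO and 100% = reference agonist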
Starred values were filed as active, the others as inactive; ? = inconclusive; . = not tested or not shown.

SMILES | AHR act | HIF act | SR-BI DiI-HDL act | ABCB6 inh 2 | SR-BI DiI inh | GAA850 FXN act | AHR act cf | PXR act counter
O=C1NC(=Nc2ccccc2)/C(=C/c2ccco2)S1 | 84* | 0 | -35 | 102 | 35 | 0 | 34 | 20*
CCN=C1SC(CC(=O)NC(C)C)C(=O)N1CC (centres undefined) | 1 | ? | 7 | 99 | -7 | 3 | . | .
Cc1nc(-c2ccccc2)cc(-c2ccccc2)n1 | 18 | 0 | -31 | 97 | 31 | 0 | . | .
O=[N+]([O-])c1cccc2ccc(/C=C/c3cccc(Br)c3)nc12 | 175* | 2 | -41 | 95 | 41 | 4 | 121* | 25*
Cc1cc(NC(=O)c2cc(-c3ccccn3)nc3ccccc23)no1 | 26 | 0 | -22 | 91 | 22 | -2 | . | .
COc1ccc(C(=O)c2oc3ccccc3c2NC(C)=O)cc1 | 173* | 1 | -43 | 101 | 43 | 2 | 148* | 14*
CCCN1C(=O)c2cc(C(=O)Nc3ccccc3OC)ccc2C1Nc1ccccc1OC (centres undefined) | 94* | -1 | . | 95 | . | -3 | 65* | 72*
Cn1ccc2cc3c(cc21)CCN3C(=O)Nc1cccnc1 | 118* | . | -31 | 104 | 31 | 1 | 83* | 31*
CC1CN(C(=O)CNC(=O)COc2ccccc2)CC(C)O1 (centres undefined) | 1 | . | 43 | 97 | -43 | 0 | . | .
O=C(Nc1ccc(S(=O)(=O)N2CCOCC2)cc1)c1ccc2c(c1)OCO2 | 2 | 1 | . | 96 | . | 0 | . | .
COc1ccccc1CN1CCN(C(=O)c2cccc3ccccc23)CC1 | -1 | 0 | . | 96 | . | 1 | . | .
O=C(NCc1cccnc1)C1CCC(c2ccc(Cl)cc2)CC1 (centres undefined) | -3 | 0 | -14 | 96 | 14 | -2 | . | .
Cc1[nH]n(-c2ccccc2)c(=O)c1N=Nc1c(Cl)cccc1Cl | 10 | 0 | 17 | 100 | -17 | -1 | . | .
Cn1cc(C(=O)N/N=C/c2cccc([N+](=O)[O-])c2)c2ccccc21 | 99* | 0 | . | 100 | . | -2 | 41 | 19*
CC(C)c1ccc(NC(=O)CCN2C(=O)[C@@H]3Cc4ccccc4CN3C2=O)cc1 | 89* | 0 | 18 | 108 | -18 | 0 | 1 | 97*
COc1cccc(C2=NC(C)(C)NC(c3ccccc3O)C2)c1 (centres undefined) | 82* | . | -13 | 95 | 13 | 1 | 44 | 52*
CC(C)Cn1c(/C=C/c2ccccc2)nc2ccccc21 | 84* | 2 | -14 | 96 | 14 | 6 | 119* | 68*
CCn1c(SCC(=O)N2CCCCC2C)nnc1-c1ccco1 (centres undefined) | -1 | 0 | . | 88 | . | 1 | . | .
COc1ccc(C2(CNC(=O)c3cccc([N+](=O)[O-])c3)CCOCC2)cc1OC | 3 | -1 | 20 | 103 | -20 | 5 | . | .
COc1ccc(-c2nn(C)c3sc(C(=O)NCc4ccco4)cc23)cc1OC | 134* | 2 | -43 | 94 | 43 | -1 | 112* | 35*
Cc1c(NC(=O)C2CCN(S(=O)(=O)c3ccc(Cl)cc3)CC2)c(=O)n(-c2ccccc2)n1C | 2 | 0 | -5 | 98 | 5 | 0 | . | .
COC(=O)CCC(=O)NNC(=O)c1ccc([N+](=O)[O-])cc1 | 1 | -1 | 3 | 98 | -3 | 1 | . | .
COc1ccccc1Nc1nc(N)nc(-c2cc3ccccc3o2)n1 | 85* | 3 | -21 | 97 | 21 | 1 | 21 | 46*
COc1ccc2c(CC(=O)Nc3nc(C)cs3)coc2c1 | 6 | 1 | -6 | 97 | 6 | 1 | . | .
O=C(CN1CCCC1)Nc1nnc(-c2cccs2)s1 | 126* | 1 | 3 | 101 | -3 | 1 | 125* | 16*
SMILES | AHR act | HIF act | SR-BI DiI-HDL act | ABCB6 inh 2 | SR-BI DiI inh | GAA850 FXN act | AHR act cf | PXR act counter
Cc1cccc(NC(=O)c2sc3nc(N)c(C#N)cc3c2N)c1 | 111* | 2 | -9 | 101 | 9 | 6 | 61* | 29*
C=CCn1c(=N)n(CC(=O)c2cccc([N+](=O)[O-])c2)c2ccccc21 | 85* | 1 | -6 | 94 | 6 | 3 | 128* | 58*
Clc1ccc(-c2nc3ncccn3c2Cl)cc1 | 87* | 1 | 2 | 95 | -2 | 13* | 148* | 55*
CC(CCN1CCC(CN2C(=O)C(=O)NC[C@@H]2Cc2ccccc2)CC1)c1ccccc1 (some centres undefined) | . | . | -25 | 98 | 25 | 2 | . | .
O=C(NCc1ccccc1)C1=C[C@@H](c2ccccc2)C[C@@H](OCc2ccc(CO)cc2)O1 | -2 | 1 | 12 | 96 | -12 | 0 | . | .
COc1ccc(-c2[nH]c(-c3ccc(C)cc3)nc2SCC(=O)NCc2ccco2)cc1OC | 121* | 0 | -15 | 96 | 15 | -1 | 85* | 12*
O=C(N/N=C/c1ccc([N+](=O)[O-])o1)c1cc(-c2ccc(-c3ccccc3)cc2)nc2ccccc12 | 128* | 0 | -118 | 114 | 118* | -3 | 43 | 25*
COc1ccc(OC)c(C(=O)NC2CCSc3ccccc32)c1 (centres undefined) | 6 | 0 | -20 | 100 | 20 | 1 | . | .
Fc1cccc(NCCc2c[nH]c3ccccc23)n1 | 20 | 1 | -26 | 95 | 26 | 1 | . | .
Cc1ccccc1Nc1n[nH]c(C)c1[N+](=O)[O-] | 80* | 0 | -4 | 100 | 4 | 2 | 106* | 22*
Fc1ccc2nc(Nc3nc4cc5c(cc4s3)OCO5)sc2c1 | 119* | 4 | -5 | 97 | 5 | 3 | 80* | 19*
CCOc1cc(N)c(Cl)cc1C(=O)NCC1CN(Cc2ccc(F)cc2)CCO1 (centres undefined) | 90* | 0 | -52 | 95 | 52 | 1 | 63* | 181*
O=C1CSC(=O)N1CC(O)COc1ccc(Cl)cc1 (centres undefined) | 2 | 0 | 7 | 99 | -7 | 3 | . | .
CCOc1ccccc1NC(=O)c1ccc(NC(=O)c2ccco2)cc1 | 24 | -1 | -51 | 91 | 51 | 3 | . | .
CCN(CC)CCCNC(=S)N(CCCO)Cc1cc2cc3c(cc2[nH]c1=O)OCO3 | 4 | 1 | 39 | 84 | -39 | 2 | . | .
CCCc1cc(=O)oc2cc(OCC(=O)NCc3cccs3)ccc12 | 87* | 0 | -3 | 95 | 3 | -2 | 45 | 44*
CCN(CC)S(=O)(=O)c1ccc(C)c(C)c1 | -1 | 0 | -11 | 97 | 11 | 2 | . | .
